Activity calls are given as the source filed them.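 How the source made its calls: active means compound with IC50 above 30 µM at both the APJ and CCR6 off-target receptors, and at most 10 µM at CXCR6; inactive means the rest.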
How the values were obtained:
Experiment in all cases: antagonism across CCR6, APJ and CXCR6 receptors, profiling panel, selectivity assay for CXCR6 antagonist project, cell-based, CHO-K1 PathHunter beta-arrestin, luminescence, set 3 (AID 651708)
[1] = molecular target: Apelin receptor (Homo sapiens) (UniProt P35414); conditions: antagonist mode, APJ
Sequence of Apelin receptor (Homo sapiens) (P35414 whole entry, looked up): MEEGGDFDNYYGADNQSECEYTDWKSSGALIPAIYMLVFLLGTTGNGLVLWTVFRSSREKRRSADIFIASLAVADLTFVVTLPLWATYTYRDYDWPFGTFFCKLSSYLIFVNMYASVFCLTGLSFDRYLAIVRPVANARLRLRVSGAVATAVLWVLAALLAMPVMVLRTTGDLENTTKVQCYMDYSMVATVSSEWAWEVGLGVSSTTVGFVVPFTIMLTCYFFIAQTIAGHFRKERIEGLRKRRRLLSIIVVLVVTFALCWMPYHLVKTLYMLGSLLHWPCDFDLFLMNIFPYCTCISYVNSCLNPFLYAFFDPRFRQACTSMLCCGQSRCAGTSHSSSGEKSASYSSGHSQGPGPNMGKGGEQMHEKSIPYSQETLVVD
Outline: (§1)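 System: CHO-K1 PathHunter β-arrestin cell lines for APJ, CCR6 or CXCR6. Reagent: APJ 10 nM Apelin-13, CCR6 14 nM CCL20, CXCR6 CXCL16. Detection: β-arrestin recruitment luminescence.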

[2] = molecular target: C-C chemokine receptor type 6 (Homo sapiens) (UniProt P51684); conditions: antagonist mode
Sequence of C-C chemokine receptor type 6 (Homo sapiens) (P51684 whole entry, looked up): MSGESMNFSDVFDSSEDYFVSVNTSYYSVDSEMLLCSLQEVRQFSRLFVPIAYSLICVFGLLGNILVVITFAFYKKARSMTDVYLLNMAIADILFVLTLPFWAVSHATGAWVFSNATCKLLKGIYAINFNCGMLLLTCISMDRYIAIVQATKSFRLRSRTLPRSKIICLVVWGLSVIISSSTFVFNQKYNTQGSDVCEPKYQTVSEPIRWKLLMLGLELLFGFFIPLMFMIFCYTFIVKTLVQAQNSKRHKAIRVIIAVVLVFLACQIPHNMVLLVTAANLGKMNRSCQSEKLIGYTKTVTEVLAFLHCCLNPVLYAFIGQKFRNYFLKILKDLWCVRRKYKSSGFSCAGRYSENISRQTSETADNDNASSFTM
Outline: as §1

[3] = molecular target: C-X-C chemokine receptor type 6 (Homo sapiens) (UniProt O00574); conditions: antagonist mode
Sequence of C-X-C chemokine receptor type 6 (Homo sapiens) (O00574 whole entry, looked up): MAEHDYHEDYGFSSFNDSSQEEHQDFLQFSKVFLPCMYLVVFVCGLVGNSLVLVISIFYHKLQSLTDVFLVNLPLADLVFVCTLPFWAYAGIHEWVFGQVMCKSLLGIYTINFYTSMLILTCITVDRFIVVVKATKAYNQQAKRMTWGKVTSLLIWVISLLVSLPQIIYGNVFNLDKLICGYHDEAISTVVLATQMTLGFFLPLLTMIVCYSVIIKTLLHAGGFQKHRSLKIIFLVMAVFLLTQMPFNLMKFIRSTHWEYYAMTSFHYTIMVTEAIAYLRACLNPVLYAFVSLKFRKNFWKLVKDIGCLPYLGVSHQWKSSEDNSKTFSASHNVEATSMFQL
Outline: as §1

Row | SMILES | IC50 ([1]; run 1) [µM] | IC50 ([1]; run 2) [µM] | IC50 ([2]; CCR6, mean of runs) | IC50 ([2]; CCR6, run 1) [µM] | IC50 ([2]; CCR6, run 2) [µM] | IC50 ([3]; CXCR6, mean of runs) | IC50 ([3]; CXCR6, run 1) [µM] | IC50 ([3]; CXCR6, run 2) [µM] | IC50 ([1]; mean of runs)
1 | COc1cc(C(=O)NC2CC3CCCC(C2)N3CC(=O)Nc2ccccc2Cl)cc(OC)c1OC (configuration not stated) | > 79 | 0.818 | > 79 µM (inactive) | > 79 | > 79 | 0.338 µM | 0.191 | 0.484 | –
2 | O=C(CN1C2CCCC1CC(NC(=O)c1ccc3c(c1)OCO3)C2)Nc1ccc(F)cc1 (configuration not stated) | > 79 | > 79 | > 79 µM (inactive) | > 79 | > 79 | > 79 µM (inactive) | > 79 | > 79 | > 79 µM (inactive)
3 | COc1cccc(C(=O)NC2CC3CCCC(C2)N3CC(=O)Nc2ccc(C)cc2)c1 (configuration not stated) | > 79 | 1.18 | > 79 µM (inactive) | > 79 | > 79 | > 79 µM (inactive) | > 79 | > 79 | –
4 | COc1cc(C(=O)NC2CC3CCCC(C2)N3CC(=O)Nc2ccc(C)cc2)cc(OC)c1OC (configuration not stated) | > 79 | > 79 | > 79 µM (inactive) | > 79 | > 79 | 5.69 µM | 5.37 | 6 | > 79 µM (inactive)
5 | Cc1ccc(NC(=O)CN2C3CCCC2CC(NC(=O)c2ccc4c(c2)OCO4)C3)cc1 (configuration not stated) | > 79 | 28.6 | > 79 µM (inactive) | > 79 | > 79 | > 79 µM (inactive) | > 79 | > 79 | –

From PubChem BioAssay AID651708 (Sanford-Burnham Center for Chemical Genomics, 2012)
